# Experimental data as given in ChEMBL document CHEMBL1671716, “Antimicrobial susceptibility patterns for recent clinical isolates of anaerobic bacteria in South Korea” (2010).
# Key:
# [1] = test system: Parabacteroides distasonis; assay: Antimicrobial activity against Bacteroides distasonis assessed as percent resistant isolates after 48 hrs by agar dilution method; format: functional
# Summary of the method: (§1)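 CLSI agar dilution on recent Korean clinical anaerobe isolates. Inoculum 10^5 CFU per spot by replicator. Plates incubated in an anaerobic chamber at 37°C for 48 h. For piperacillin plus tazobactam, tazobactam was held constant at 4 μg/ml. Resistance and susceptibility rates derived from MICs.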
# Prevotella intermedia = assay: Antimicrobial activity against Prevotella intermedia after 48 hrs by agar dilution method; format: functional
# Summary of the method: (§2)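 CLSI agar dilution (M11-A7); inoculum 10^5 CFU applied by replicator; plates incubated anaerobically 48 h at 37°C. For piperacillin-tazobactam, tazobactam held constant at 4 μg/ml.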
# Phocaeicola vulgatus [2] = assay: Antimicrobial activity against Bacteroides vulgatus assessed as percent susceptible isolates after 48 hrs by agar dilution method; format: functional
# Fusobacterium mortiferum = assay: Antimicrobial activity against Fusobacterium mortiferum after 48 hrs by agar dilution method; format: functional; summary of the method: as §2
# Bacteroides ovatus [3] = assay: Antimicrobial activity against Bacteroides ovatus assessed as percent resistant isolates after 48 hrs by agar dilution method; format: functional; summary of the method: as §1
# [4] = test system: Peptostreptococcus anaerobius; assay: Antimicrobial activity against Peptostreptococcus anaerobius assessed as percent susceptible isolates after 48 hrs by agar dilution method; format: functional; summary of the method: as §1
# Bacteroides fragilis [5] = assay: Antimicrobial activity against Bacteroides fragilis assessed as percent resistant isolates after 48 hrs by agar dilution method; format: functional; summary of the method: as §1
# [6] = test system: Parabacteroides distasonis; assay: Antimicrobial activity against Bacteroides distasonis after 48 hrs by agar dilution method; format: functional
# Summary of the method: (§3)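 MICs on clinical anaerobe isolates by the CLSI agar dilution method. Inoculum of 10^5 CFU applied with a Steers replicator. Plates incubated 48 h at 37°C in an anaerobic chamber.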
# Bifidobacterium sp. = assay: Antimicrobial activity against Bifidobacterium sp. assessed as percent susceptible isolates after 48 hrs by agar dilution method; format: functional; summary of the method: as §2
# Prevotella bivia = assay: Antimicrobial activity against Prevotella bivia after 48 hrs by agar dilution method; format: functional; summary of the method: as §2
# Actinomyces naeslundii [7] = assay: Antimicrobial activity against Actinomyces naeslundii after 48 hrs by agar dilution method; format: functional; summary of the method: as §3
# Phocaeicola vulgatus [8] = assay: Antimicrobial activity against Bacteroides vulgatus assessed as percent resistant isolates after 48 hrs by agar dilution method; format: functional; summary of the method: as §1
# Hoylesella oralis [9] = assay: Antimicrobial activity against Prevotella oralis after 48 hrs by agar dilution method; format: functional; summary of the method: as §2
# Fusobacterium nucleatum = assay: Antimicrobial activity against Fusobacterium nucleatum after 48 hrs by agar dilution method; format: functional; summary of the method: as §2
# Hoylesella oralis [10] = assay: Antimicrobial activity against Prevotella oralis assessed as percent susceptible isolates after 48 hrs by agar dilution method; format: functional
# Summary of the method: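 CLSI agar dilution MIC testing of clinical isolates. 10^5 CFU spotted by replicator, plates incubated 48 h at 37°C in an anaerobic chamber. Susceptibility rates derived from the MICs.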
# [11] = test system: Porphyromonas asaccharolytica; assay: Antimicrobial activity against Porphyromonas asaccharolytica after 48 hrs by agar dilution method; format: functional; summary of the method: as §2
# Finegoldia magna = assay: Antimicrobial activity against Finegoldia magna assessed as percent susceptible isolates after 48 hrs by agar dilution method; format: functional; summary of the method: as §2
# Parvimonas micra = assay: Antimicrobial activity against Peptostreptococcus micros after 48 hrs by agar dilution method; format: functional; summary of the method: as §2
# Schaalia meyeri [12] = assay: Antimicrobial activity against Actinomyces meyeri after 48 hrs by agar dilution method; format: functional; summary of the method: as §3
# Actinomyces israelii [13] = assay: Antimicrobial activity against Actinomyces israelii assessed as percent susceptible isolates after 48 hrs by agar dilution method; format: functional
# Schaalia meyeri [14] = assay: Antimicrobial activity against Actinomyces meyeri assessed as percent susceptible isolates after 48 hrs by agar dilution method; format: functional
# Bacteroides fragilis [15] = assay: Antimicrobial activity against Bacteroides fragilis assessed as percent susceptible isolates after 48 hrs by agar dilution method; format: functional
# Actinomyces naeslundii [16] = assay: Antimicrobial activity against Actinomyces naeslundii assessed as percent resistant isolates after 48 hrs by agar dilution method; format: functional; summary of the method: as §1
# Bacteroides ovatus [17] = assay: Antimicrobial activity against Bacteroides ovatus assessed as percent susceptible isolates after 48 hrs by agar dilution method; format: functional
# Prevotella buccae [18] = assay: Antimicrobial activity against Prevotella buccae after 48 hrs by agar dilution method; format: functional; settings: Segatella buccae; summary of the method: as §2
# [19] = test system: Bacteroides thetaiotaomicron; assay: Antimicrobial activity against Bacteroides thetaiotaomicron assessed as percent susceptible isolates after 48 hrs by agar dilution method; format: functional
# Prevotella buccae [20] = assay: Antimicrobial activity against Prevotella buccae assessed as percent susceptible isolates after 48 hrs by agar dilution method; format: functional, Segatella buccae; summary of the method: as §2
# Actinomyces israelii [21] = assay: Antimicrobial activity against Actinomyces israelii after 48 hrs by agar dilution method; format: functional; summary of the method: as §3
# Bacteroides fragilis [22] = assay: Antimicrobial activity against Bacteroides fragilis after 48 hrs by agar dilution method; format: functional; summary of the method: as §3
smiles,measurement,setting,value
C[C@@H](O)[C@H]1C(=O)N2C(C(=O)O)=C(SCCNC=N)C[C@H]12 [IMIPENEM ANHYDROUS],Activity,[1],4%
same,MIC,Prevotella intermedia,0.02 µg/mL
same,MIC50,Prevotella intermedia,0.03 µg/mL
same,MIC90,Prevotella intermedia,0.06 µg/mL
same,Activity,Phocaeicola vulgatus [2],95%
same,MIC,Fusobacterium mortiferum,0.02 µg/mL
same,Activity,Bacteroides ovatus [3],4%
same,Activity,[4],100%
same,Activity,Bacteroides fragilis [5],2%
same,MIC50,[6],0.5 µg/mL
same,MIC90,[6],4 µg/mL
same,Activity,Bifidobacterium sp.,100%
same,MIC50,Prevotella bivia,0.06 µg/mL
same,MIC90,Prevotella bivia,0.5 µg/mL
same,MIC50,Actinomyces naeslundii [7],0.06 µg/mL
same,MIC90,Actinomyces naeslundii [7],0.5 µg/mL
same,Activity,Phocaeicola vulgatus [8],4%
same,MIC50,Hoylesella oralis [9],0.06 µg/mL
same,MIC90,Hoylesella oralis [9],0.5 µg/mL
same,MIC,Fusobacterium nucleatum,0.02 µg/mL
same,Activity,Hoylesella oralis [10],100%
same,MIC,[11],0.02 µg/mL
same,Activity,Finegoldia magna,100%
same,MIC50,Parvimonas micra,0.125 µg/mL
same,MIC90,Parvimonas micra,2 µg/mL
same,MIC50,Schaalia meyeri [12],0.06 µg/mL
same,MIC90,Schaalia meyeri [12],0.5 µg/mL
same,Activity,Actinomyces israelii [13],100%
same,Activity,Schaalia meyeri [14],100%
same,Activity,Bacteroides fragilis [15],98%
same,Activity,Actinomyces naeslundii [16],0%
same,Activity,Bacteroides ovatus [17],95%
same,MIC50,Prevotella buccae [18],0.06 µg/mL
same,MIC90,Prevotella buccae [18],0.5 µg/mL
same,Activity,[19],95%
same,Activity,Prevotella buccae [20],100%
same,MIC50,Actinomyces israelii [21],0.06 µg/mL
same,MIC90,Actinomyces israelii [21],0.5 µg/mL
same,MIC50,Bacteroides fragilis [22],0.125 µg/mL
same,MIC90,Bacteroides fragilis [22],1 µg/mL
C[C@@H](O)[C@H]1C(=O)N2C(C(=O)O)=C(S[C@@H]3CN[C@H](C(=O)N(C)C)C3)[C@H](C)[C@H]12 [MEROPENEM],Activity,[1],0%
same,MIC50,Prevotella intermedia,0.06 µg/mL
same,MIC90,Prevotella intermedia,0.06 µg/mL
same,Activity,Phocaeicola vulgatus [2],98%
same,MIC,Fusobacterium mortiferum,0.008 µg/mL
same,Activity,Bacteroides ovatus [3],0%
same,Activity,[4],100%
same,Activity,Bacteroides fragilis [5],3%
same,MIC50,[6],0.25 µg/mL
same,MIC90,[6],2 µg/mL
same,Activity,Bifidobacterium sp.,92%
same,MIC50,Prevotella bivia,0.125 µg/mL
same,MIC90,Prevotella bivia,0.5 µg/mL
same,MIC50,Actinomyces naeslundii [7],0.125 µg/mL
same,MIC90,Actinomyces naeslundii [7],2 µg/mL
same,Activity,Phocaeicola vulgatus [8],0%
same,MIC50,Hoylesella oralis [9],0.125 µg/mL
same,MIC90,Hoylesella oralis [9],0.5 µg/mL
same,MIC,Fusobacterium nucleatum,0.008 µg/mL
same,Activity,Hoylesella oralis [10],100%
same,MIC,[11],0.008 µg/mL
same,Activity,Finegoldia magna,100%
same,MIC,Parvimonas micra,0.01 µg/mL
same,MIC50,Parvimonas micra,0.25 µg/mL
same,MIC90,Parvimonas micra,4 µg/mL
same,MIC50,Schaalia meyeri [12],0.125 µg/mL
same,MIC90,Schaalia meyeri [12],2 µg/mL
same,Activity,Actinomyces israelii [13],92%
same,Activity,Schaalia meyeri [14],92%
same,Activity,Bacteroides fragilis [15],92%
same,Activity,Actinomyces naeslundii [16],8%
same,Activity,Bacteroides ovatus [17],98%
same,MIC50,Prevotella buccae [18],0.125 µg/mL
same,MIC90,Prevotella buccae [18],0.5 µg/mL
same,Activity,[19],98%
same,Activity,Prevotella buccae [20],100%
same,MIC50,Actinomyces israelii [21],0.125 µg/mL
same,MIC90,Actinomyces israelii [21],2 µg/mL
same,MIC50,Bacteroides fragilis [22],0.125 µg/mL
same,MIC90,Bacteroides fragilis [22],4 µg/mL
CO[C@@]1(NC(=O)C2SC(=C(C(N)=O)C(=O)O)S2)C(=O)N2C(C(=O)O)=C(CSc3nnnn3C)CS[C@@H]21 (some centres undefined) [CEFOTETAN],Activity,[1],86%
same,MIC50,Prevotella intermedia,2 µg/mL
same,MIC90,Prevotella intermedia,16 µg/mL
same,Activity,Phocaeicola vulgatus [2],89%
same,MIC,Fusobacterium mortiferum,0.06 µg/mL
same,Activity,Bacteroides ovatus [3],86%
same,Activity,[4],62%
same,Activity,Bacteroides fragilis [5],14%
same,MIC50,[6],> 128 µg/mL
same,MIC90,[6],> 128 µg/mL
same,Activity,Bifidobacterium sp.,85%
same,MIC50,Prevotella bivia,4 µg/mL
same,MIC90,Prevotella bivia,64 µg/mL
same,MIC50,Actinomyces naeslundii [7],4 µg/mL
same,MIC90,Actinomyces naeslundii [7],64 µg/mL
same,Activity,Phocaeicola vulgatus [8],86%
same,MIC50,Hoylesella oralis [9],4 µg/mL
same,MIC90,Hoylesella oralis [9],64 µg/mL
same,MIC,Fusobacterium nucleatum,0.06 µg/mL
same,Activity,Hoylesella oralis [10],72%
same,MIC,[11],0.06 µg/mL
same,Activity,Finegoldia magna,100%
same,MIC50,Parvimonas micra,4 µg/mL
same,MIC90,Parvimonas micra,64 µg/mL
same,MIC50,Schaalia meyeri [12],4 µg/mL
same,MIC90,Schaalia meyeri [12],64 µg/mL
same,Activity,Actinomyces israelii [13],85%
same,Activity,Schaalia meyeri [14],85%
same,Activity,Bacteroides fragilis [15],71%
same,Activity,Actinomyces naeslundii [16],15%
same,Activity,Bacteroides ovatus [17],89%
same,MIC50,Prevotella buccae [18],4 µg/mL
same,MIC90,Prevotella buccae [18],64 µg/mL
same,Activity,[19],89%
same,Activity,Prevotella buccae [20],72%
same,MIC50,Actinomyces israelii [21],4 µg/mL
same,MIC90,Actinomyces israelii [21],64 µg/mL
same,MIC50,Bacteroides fragilis [22],8 µg/mL
same,MIC90,Bacteroides fragilis [22],64 µg/mL
